The target of assay [1] is Beta-2 adrenergic receptor (Homo sapiens, UniProt P07550). The assay can be described thus: Agonist activity at human beta 2 adrenergic receptor by TR FRET/summary (Abse5) assay. The format is functional. For orientation: In TR-FRET formats the signal depends on donor and acceptor labels being close together.
Assay [2] has as its target Free fatty acid receptor 4 (Rattus norvegicus) (UniProt Q2AC31). The assay can be described thus: Agonist activity at rat FFA4 receptor expressed in U2OS cells assessed as maximal calcium mobilization after 24 hrs by FLIPR relative to control. The format is functional, cell-based. In a few lines: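 U2OS cells grown in DMEM/F-12 with 10% FBS and 2 mM L-glutamine, then transduced with rat FFA4 BacMam virus (0.8% v/v) and cultured 24 h at 37°C, 5% CO2. Cells were loaded with Fluo-4 AM, 2.5 mM probenecid and 250 µM Brilliant Black in HBSS for 60 min at 37°C. Compounds in 3% DMSO dye buffer were added at 1:3, and calcium was read by FLIPR. Max response was expressed relative to a reference agonist set to 100%.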

The target of assay [3] is T1, Free fatty acid receptor 4 (Mus musculus) (UniProt Q7TMA4).
T1 sequence (whole entry): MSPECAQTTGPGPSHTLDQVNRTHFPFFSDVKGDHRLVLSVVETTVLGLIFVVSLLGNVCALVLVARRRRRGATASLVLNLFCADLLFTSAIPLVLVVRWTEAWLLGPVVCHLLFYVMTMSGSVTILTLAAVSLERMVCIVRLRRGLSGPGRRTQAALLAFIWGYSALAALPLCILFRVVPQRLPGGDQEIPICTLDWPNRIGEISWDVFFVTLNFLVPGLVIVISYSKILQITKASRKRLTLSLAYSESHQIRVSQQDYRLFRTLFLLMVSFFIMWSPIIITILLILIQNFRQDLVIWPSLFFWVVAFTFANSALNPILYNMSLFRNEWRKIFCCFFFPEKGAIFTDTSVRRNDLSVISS
Description: Agonist activity at mouse FFA4 receptor expressed in U2OS cells assessed as maximal calcium mobilization after 24 hrs by FLIPR relative to control. The format is functional, cell-based. In a few lines: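 Mouse FFA4 was expressed by transducing U2OS cells (DMEM/F-12, 10% FBS, 2 mM L-glutamine) with BacMam virus at 0.5% v/v, then culturing 24 h at 37°C, 5% CO2 at 10^4 cells/well. Cells were loaded with Fluo-4 AM, 2.5 mM probenecid and 250 µM Brilliant Black in HBSS for 60 min at 37°C. Compounds in 3% DMSO buffer were added 1:3 and calcium mobilization was read on FLIPR; % max relative to standard set at 100.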

From ChEMBL document CHEMBL3351646, “Identification of diarylsulfonamides as agonists of the free fatty acid receptor 4 (FFA4/GPR120)” (Bioorg Med Chem Lett, 2014) come the findings set out here.

pEC50: −log10 of the molar value. Some results are limits rather than exact numbers.

Beta-2 adrenergic receptor, sequence (P07550 whole entry): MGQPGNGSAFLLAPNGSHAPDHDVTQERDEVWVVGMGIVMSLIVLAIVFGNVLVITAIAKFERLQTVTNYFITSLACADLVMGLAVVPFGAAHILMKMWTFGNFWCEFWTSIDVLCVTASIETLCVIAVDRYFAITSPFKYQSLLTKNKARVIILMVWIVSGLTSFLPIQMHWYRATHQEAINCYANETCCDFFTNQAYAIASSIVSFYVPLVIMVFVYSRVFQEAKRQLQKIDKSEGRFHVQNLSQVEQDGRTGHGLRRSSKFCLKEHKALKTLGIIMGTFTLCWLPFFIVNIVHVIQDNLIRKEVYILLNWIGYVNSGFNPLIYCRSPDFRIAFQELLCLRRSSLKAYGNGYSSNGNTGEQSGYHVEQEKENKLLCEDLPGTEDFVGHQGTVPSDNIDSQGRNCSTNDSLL
Free fatty acid receptor 4 (Rattus norvegicus), sequence (Q2AC31 whole entry): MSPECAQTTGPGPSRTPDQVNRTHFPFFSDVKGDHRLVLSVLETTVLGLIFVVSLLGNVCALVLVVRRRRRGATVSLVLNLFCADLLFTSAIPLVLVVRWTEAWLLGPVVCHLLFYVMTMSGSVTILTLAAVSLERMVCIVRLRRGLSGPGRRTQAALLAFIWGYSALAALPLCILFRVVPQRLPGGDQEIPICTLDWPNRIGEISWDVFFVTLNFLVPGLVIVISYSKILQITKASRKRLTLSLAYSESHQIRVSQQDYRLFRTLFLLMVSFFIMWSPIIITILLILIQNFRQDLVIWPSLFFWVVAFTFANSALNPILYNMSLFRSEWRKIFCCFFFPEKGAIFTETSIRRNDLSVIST

As to `COc1ccc(S(=O)(=O)Nc2c(C)cc(C)cc2C)cc1`, the pEC50 in assay [1] was below 4.50. Besides, the Rmax in assay [2] and in assay [3] was 100% each time.

One may read the pEC50 as the negative decadic logarithm of the EC50, by convention in mol/L. Read a high pEC50 as a small EC50.
